Experimental data taken from PMC6396318 (Journal of the American Chemical Society, 2019).
Read-outs that look alike come from different tables or passages of the source. Marks after values point to notes of the source that are not given here.

How the values were obtained:
[1] = Indiscriminate thiol reactivity assay with GSH; assay type: physicochemical; details: 23 h incubation with 5 mM GSH at 37 °C, LC–MS UV trace
Procedure, shortened: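 Test compound was incubated with 5 mM GSH in buffer at 37 °C for 23 h. Adduct formation was quantified from the LC–MS UV trace.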

[2] = Indiscriminate thiol reactivity assay with cysteine; assay type: physicochemical; details: for Cysteine adduct formation: incubated with cysteine for 23 h, LC–MS; for Cysteine adduct pH 5.5 / Cysteine adduct pH 7.5 / Cysteine adduct pH 8.0: 23 h incubation with 10 mM cysteine at 37 °C, LC–MS UV trace
Procedure, shortened: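 Test compound was incubated with 10 mM cysteine in buffer at pH 5.5, 7.5 or 8.0 for 23 h at 37 °C. Cysteine adduct formation was quantified from the LC–MS UV trace.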

hCatK [3] = target: T1, hCatK (Homo sapiens, UniProt P43235); assay: Reversibility of inhibition; assay type: biochemical; details: 300-fold dilution into Z-FR-AMC
T1 sequence (P43235 115-329): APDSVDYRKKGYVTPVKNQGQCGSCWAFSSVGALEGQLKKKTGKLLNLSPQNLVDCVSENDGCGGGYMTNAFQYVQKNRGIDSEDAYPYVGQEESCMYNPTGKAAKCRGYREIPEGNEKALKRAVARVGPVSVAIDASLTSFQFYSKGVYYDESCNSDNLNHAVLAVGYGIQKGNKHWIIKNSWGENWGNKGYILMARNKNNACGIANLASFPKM
Procedure, shortened: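 Jump dilution: recombinant hCatK was preincubated with test compound at high concentration to fully occupy the active site. The mixture was then diluted 300-fold into Z-FR-AMC solution. Progress curves of hCatK activity were recorded to detect recovery of substrate hydrolysis. E-64 served as control.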

rodentCatK = details: mice and rats; cited from earlier work
human osteoclasts (OCs) [4] = assay: Bone resorption by osteoclasts cultured on cortical bone slices; assay type: cell-based
Procedure, shortened: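 Human CD14+ monocytes were seeded on bone slices, with M-CSF added on day 0 and RANKL on day 3 to drive osteoclast maturation. Medium containing test compound or DMSO was refreshed on days 7, 10, 13 and 16. On day 21 the cells were washed off and lysed. Resorption pits (trenches vs pits) were stained with Coomassie Brilliant Blue, and total resorption area was quantified.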

hCatK [5] = target: T1, hCatK; assay: In vitro inhibition assay, fluorogenic substrate; assay type: biochemical
Procedure, shortened: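 Fluorogenic substrate was then added and proteolytic activity read. Values are mean ± SD of one representative experiment measured in triplicate. Selectivity was taken from IC50 values across these proteases.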

human osteoclasts (OCs) [6] = assay: TRAcP staining and counting of mature OCs on plastic; assay type: cell-based; details: highest concentrations
[7] = cited from earlier work
CatK [8] = target: T2, CatK (Homo sapiens, UniProt P43235); assay: Cathepsin K activity in osteoclast lysates; assay type: cell-based; details: lysates treated with BMV109; increase with ODN ascribed to displacement by probe
T2 sequence (P43235 115-329): T1 sequence (P43235 115-329)

[9] = cited from earlier work; remark: listed apart in the source
hCatK [10] = target: T1, hCatK; assay: Kinetic evaluation of covalent inhibitors; assay type: biochemical
Procedure, shortened: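 Recombinant hCatK (100 pM) was used with 4 μM Z-FR-AMC at 26 °C. The reaction was started by adding enzyme to substrate plus test compound. Progress curves of substrate hydrolysis were fitted to derive kinetic constants. Values are mean ± SD of one representative experiment measured in triplicate.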

CatK [11] = details: 100 nM; cited from earlier work
[12] = 100 pM hCatK, 4 μM Z-FR-AMC, 26 °C, reversible covalent

GSH adduct pH 7.5 [1]	Cysteine adduct pH 5.5 [2]	Cysteine adduct pH 7.5 [2]	Cysteine adduct pH 8.0 [2]	Compound	Cysteine adduct formation [2]	further results
94%	92%	98%	95%	CN(C)C/C=C/C(=O)Nc1cc2c(Nc3ccc(F)c(Cl)c3)ncnc2cc1O[C@H]1CCOC1 [Afatinib]	adduct formation that increases upon increasing the pH of the buffer	
0%^b	<1%	17%	48%	CC(C)(F)C[C@H](N[C@@H](c1ccc(-c2ccc(S(C)(=O)=O)cc2)cc1)C(F)(F)F)C(=O)NC1(C#N)CC1 [ODN, odanacatib]	adduct formation that increases upon increasing the pH of the buffer	Reversibility of hCatK inhibition (hCatK [3]): (fast) reversible inhibitor; Reduction of apparent potency on rodentCatK compared to humanCatK (rodentCatK): up to 182 fold; Bone resorption morphology at 3 nM (human osteoclasts (OCs) [4]; 3 nM, 21 days culture, Coomassie staining): deep trenches; Bone resorption morphology at 15 nM (human osteoclasts (OCs) [4]; 15 nM, 21 days culture, Coomassie staining): shallow pits; Effective dose / concentrations inhibiting bone resorption (human osteoclasts (OCs) [4]; 21 days culture on bone slices): around 15 nM; IC50 (hCatK [5]): < 1 nM; Selectivity for CatK over related human cathepsins (hCatK [5]; from IC50 values of Table 2): selective for hCatK; Number of OCs cultured on plastic (human osteoclasts (OCs) [6]): increase in the number of OCs; Side effects in phase III clinical trials [7]: increased stroke risks and cardiovascular events; Mature CatK activity in OC lysates (BMV109 labeling) (CatK [8]): strong increase of mature CatK activity; half-life [9]: 66 to 93 h; Ki (hCatK [10]): 3.8 ± 2.7 nM; k5 (rate of covalent bond formation) (hCatK [10]; [12]): 0.12 ± 0.026 min⁻¹; k6 (rate of covalent bond dissociation) (hCatK [10]; [12]): 0.033 ± 0.0077 min⁻¹; CatK expression upon ODN treatment (CatK [11]): significant increase in CatK expression; Number of OCs upon ODN treatment (CatK [11]): without an increase in the number of OCs
64%	<1%	68%	79%	CC(C)C[C@H](NC(=O)[C@H]1O[C@@H]1C(=O)O)C(=O)NCCCCN=C(N)N [Compound E-64, E-64]	adduct formation that increases upon increasing the pH of the buffer	Ki (hCatK [10]; 100 pM hCatK, 4 μM Z-FR-AMC, 26 °C, irreversible covalent, mean ± SD): 11 ± 1.6 nM
91%	9%	99%	96%	C=CC(=O)N1CCC[C@@H](n2nc(-c3ccc(Oc4ccccc4)cc3)c3c(N)ncnc32)C1 [Ibrutinib]	adduct formation that increases upon increasing the pH of the buffer	
95%	19%	98%	97%	CC#CC(=O)N1CCC[C@H]1c1nc(-c2ccc(C(=O)Nc3ccccn3)cc2)c2c(N)nccn12 [Acalabrutinib]	observed	
